Measurements reported in ChEMBL document CHEMBL1130129, “Immunologically specific activation of a cephalosporin derivative of mitomycin C by monoclonal antibody beta-lactamase conjugates” (J Med Chem, 1997).

Experiments:
[1] = substrate: O=C(O)CCCC(=O)N[C@@H]1C(=O)N2C(C(=O)O)=C(COC(=O)Nc3ccc(N(CCCl)CCCl)cc3)CS[C@H]12; assay: (§1) Determination of kinetic constant (Km) for hydrolysis by beta-lactamase from Enterobacter cloacae 99
In short: (§2)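 Purified E. cloacae β-lactamase (0.1 µg/mL) added to prodrug in PBS pH 7.2 containing 12.5 µg/mL bovine serum albumin, 23 °C; β-lactam hydrolysis followed by loss of absorbance at 260 nm. Initial velocities taken from linear portions of absorbance-time plots and used to derive kinetic constants.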

[2] = substrate: CO[C@@]12[C@H](COC(N)=O)C3=C(C(=O)C(C)=C(NCC4=C(C(=O)O)N5C(=O)[C@@H](NC(=O)Cc6ccccc6)[C@H]5SC4)C3=O)N1C[C@@H]1N[C@@H]12; assay: as §1; in short: as §2
[3] = substrate: O=C(Cc1ccccc1)N[C@@H]1C(=O)N2C(C(=O)O)=C(COC(=O)Nc3ccc(N(CCCl)CCCl)cc3)CS[C@H]12; assay: as §1; in short: as §2
[4] = substrate: CO[C@@]12[C@H](COC(N)=O)C3=C(C(=O)C(C)=C(NCC4=C(C(=O)O)N5C(=O)[C@@H](NC(=O)CCCC(=O)O)[C@H]5SC4)C3=O)N1C[C@@H]1N[C@@H]12; assay: as §1; in short: as §2

B1: Beta-lactamase (Enterobacter cloacae), P05364 (protein)
chain: MMRKSLCCALLLGISCSALATPVSEKQLAEVVANTITPLMKAQSVPGMAVAVIYQGKPHYYTFGKADIAANKPVTPQTLFELGSISKTFTGVLGGDAIARGEISLDDAVTRYWPQLTGKQWQGIRMLDLATYTAGGLPLQVPDEVTDNASLLRFYQNWQPQWKPGTTRLYANASIGLFGALAVKPSGMPYEQAMTTRVLKPLKLDHTWINVPKAEEAHYAWGYRDGKAVRVSPGMLDAQAYGVKTNVQDMANWVMANMAPENVADASLKQGIALAQSRYWRIGSMYQGLGWEMLNWPVEANTVVEGSDSKVALAPLPVAEVNPPAPPVKASWVHKTGSTGGFGSYVAFIPEKQIGIVMLANTSYPNPARVEAAYHILEALQ
Km [1]: 43.2 µM
Km [2]: 48.9 µM
Km [3]: 7 µM
Km [4]: 119 µM
